Data from ChEMBL document CHEMBL4373721, “Computer-Aided Design of Mastoparan-like Peptides Enables the Generation of Nontoxic Variants with Extended Antibacterial Properties” (J Med Chem, 2019).
≈ marks a conversion by molar mass, not a printed value. Calls of active or inactive are those of the source. The calls are words filed in the database; no cut-off is given here. Residues, ends and D or L forms follow the SMILES beside them.

How the values were obtained:
Pseudomonas aeruginosa [1] = assay: Antibacterial activity against Pseudomonas aeruginosa PA14 infected in CD-1 IGS mouse model of scarification skin infection assessed as reduction in bacterial counts at 64 uM measured on day 2 post-infection relative to control; format: functional
Summary of the method: (§1)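 Six-week-old female CD-1 IGS mice under isoflurane, back shaved, superficial skin abrasions sparing the dermis. Five minutes later, 5 x 10^7 CFU in 50 μL PBS applied to the wound. Two days later, peptide applied to the same area at 64 µM in 20 µL. Infected skin excised and homogenized for CFU counts two and four days post-infection. Four mice per group, two independent experiments; one-way ANOVA with Dunnett's test.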

MCF7 = assay: Cytotoxicity in human MCF7 cells assessed as reduction in cell viability incubated for 2 hrs by MTT assay; format: functional, cell-based; details: MCF7, 2 h
Pseudomonas aeruginosa [2] = assay: Antibacterial activity against Pseudomonas aeruginosa PA14 infected in CD-1 IGS mouse model of scarification skin infection assessed as reduction in bacterial counts at 64 uM measured on day 2 to 4 post-infection relative to control; format: functional, organism-based; details: TDE = time-dependent effect; summary of the method: as §1
Acinetobacter baumannii = assay: Antibacterial activity against Acinetobacter baumannii isolate 003326263 incubated for 18 hrs by spectrophotometry; format: functional; details: isolate 003326263, 18 h
Summary of the method: (§2)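 Broth microdilution per CLSI in Mueller-Hinton broth. Three colonies grown overnight in MHB at 37 °C, 200 rpm; final inoculum 2-5 x 10^5 CFU/mL. Peptides tested at 2 to 32 μM, chloramphenicol as positive control at the same concentrations. Incubated 18 h at 37 °C, OD600 read. MIC taken as lowest inhibiting concentration; three independent experiments.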

Enterobacter cloacae = assay: Antibacterial activity against Enterobacter cloacae isolate 1383251 incubated for 18 hrs by spectrophotometry; format: functional; details: isolate 1383251, 18 h; summary of the method: as §2
Pseudomonas aeruginosa [3] = assay: Antibiofilm activity against 2 day-old preformed Pseudomonas aeruginosa PAO1 assessed as induction of biofilm eradication at 16 uM incubated for 24 hrs by SYTO-9 dye based by confocal microscopy; format: functional, organism-based
Summary of the method: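 Flow-cell biofilms: chambers inoculated with overnight culture diluted to OD600 ~0.5, grown in BM2 with 0.4% glucose. Established biofilms then given continuous flow of peptide at 16 µM in BM2 for 24 h. Stained with SYTO-9 (live) and propidium iodide (dead), imaged by confocal microscopy with 3D reconstruction. Two independent experiments.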

Klebsiella pneumoniae [4] = assay: Antibacterial activity against Klebsiella pneumoniae ATCC 13883 incubated for 18 hrs by spectrophotometry; format: functional; details: ATCC 13883, 18 h; summary of the method: as §2
Pseudomonas aeruginosa [5] = assay: Antibacterial activity against Pseudomonas aeruginosa PA14 incubated for 18 hrs by spectrophotometry; format: functional; details: PA14, 18 h; summary of the method: as §2
Pseudomonas aeruginosa [6] = assay: Antibacterial activity against Pseudomonas aeruginosa PAO1 incubated for 18 hrs by spectrophotometry; format: functional; details: PAO1, 18 h; summary of the method: as §2
Escherichia coli [7] = assay: Antibacterial activity against Escherichia coli ATCC 25922 incubated for 18 hrs by spectrophotometry; format: functional; details: ATCC 25922, 18 h; summary of the method: as §2
Staphylococcus aureus [8] = assay: Antibacterial activity against methicillin-resistant Staphylococcus aureus isolate 713623 incubated for 18 hrs by spectrophotometry; format: functional; details: isolate 713623, 18 h
Summary of the method: (§3)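 Broth microdilution per CLSI in Mueller-Hinton broth; inocula from three colonies grown overnight at 37 °C, 200 rpm; final 2-5 x 10^5 CFU/mL. Peptides tested at 2 to 32 μM; chloramphenicol at same concentrations as positive control. Plates incubated 37 °C, 18 h; growth read at 600 nm. Three independent experiments.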

HUVEC = assay: Cytotoxicity in HUVEC assessed as reduction in cell viability incubated for 2 hrs by MTT assay; format: cell-based; details: Homo sapiens
Summary of the method: (§4)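 Cells grown at 37 °C, 5% CO2, passages 2–10, seeded 5 x 10^3 cells/well, attached 24 h. Media refreshed, then peptides added at final 0.781 to 100 μM. Viability reagent added after 2 h, followed by 4 h further incubation. Supernatant replaced by DMSO, absorbance read at 600 nm. Three independent experiments.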

PC-3 = assay: Cytotoxicity in human PC3 cells assessed as reduction in cell viability incubated for 2 hrs by MTT assay; format: functional, cell-based; details: PC-3, 2 h
Escherichia coli [9] = assay: Antibacterial activity against KPC+ Escherichia coli isolate 001812446 incubated for 18 hrs by spectrophotometry; format: functional; details: isolate 001812446, 18 h; summary of the method: as §2
[10] = Induction of hemolysis in human RBC at 100 uM incubated for 1 hr relative to control; format: cell-based, Erythrocyte; details: red blood cells (RBC), read-out: Activity
Summary of the method: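 Human erythrocytes from healthy volunteers, washed three times in PBS, used as a 0.25% suspension in PBS. Peptides serially diluted, top concentration 100 μM per well. Incubated 1 h at 37 °C, then centrifuged, and supernatant absorbance read at 415 nm. PBS was the negative control and 1% Triton X-100 the 100% lysis control. Three replicates.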

Escherichia coli [11] = assay: Antibacterial activity against Escherichia coli BL21 incubated for 18 hrs by spectrophotometry; format: functional; details: BL21, 18 h; summary of the method: as §2
Staphylococcus aureus [12] = assay: Antibacterial activity against Staphylococcus aureus ATCC 25923 incubated for 18 hrs by spectrophotometry; format: functional; details: ATCC 25923, 18 h; summary of the method: as §3
Klebsiella pneumoniae [13] = assay: Antibacterial activity against KPC+ Klebsiella pneumoniae isolate 001825971 incubated for 18 hrs by spectrophotometry; format: functional; details: isolate 001825971, 18 h; summary of the method: as §2
Pseudomonas aeruginosa [14] = assay: Antibacterial activity against Pseudomonas aeruginosa PA14 infected in CD-1 IGS mouse model of scarification skin infection assessed as reduction in bacterial counts at 64 uM measured on day 4 post-infection relative to control; format: functional; summary of the method: as §1
Pseudomonas aeruginosa [15] = assay: Antibacterial activity against bioluminescent Pseudomonas aeruginosa H1001 incubated for 4 hrs by luminescence based assay; format: functional; details: H1001, 4 h
Summary of the method: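 Crude peptides released from cellulose spots, two-fold diluted in BM2 (62 mM potassium phosphate pH 7, 2 mM MgSO4, 10 μM FeSO4, 0.4% glucose). Strain fliC::luxCDABE grown in LB to OD600 0.4, diluted 4:100 into BM2, mixed 1:1 with peptide (128 to 2 μM). Shaken 50 rpm, 4 h, 37 °C. Activity scored as luminescence reduction versus untreated cells.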

HT-29 = assay: Cytotoxicity in human HT-29 cells assessed as reduction in cell viability incubated for 2 hrs by MTT assay; format: functional, cell-based; details: HT-29, 2 h
Staphylococcus aureus [16] = assay: Antibacterial activity against Staphylococcus aureus ATCC 12600 incubated for 18 hrs by spectrophotometry; format: functional; details: ATCC 12600, 18 h; summary of the method: as §2
3T3-L1 = assay: Cytotoxicity in mouse 3T3L1 cells assessed as reduction in cell viability incubated for 2 hrs by MTT assay; format: cell-based; details: 3T3-L1, 2 h; summary of the method: as §4

SMILES	fold change (FC) (Pseudomonas aeruginosa [1])	IC50 (MCF7)	Activity (Pseudomonas aeruginosa [2])	MIC (Acinetobacter baumannii)	MIC (Enterobacter cloacae)	Activity (Pseudomonas aeruginosa [3])	MIC (Klebsiella pneumoniae [4])	MIC (Pseudomonas aeruginosa [5])	MIC (Pseudomonas aeruginosa [6])	MIC (Escherichia coli [7])	MIC (Staphylococcus aureus [8])	IC50 (HUVEC)	IC50 (PC-3)	MIC (Escherichia coli [9])	hemolysis at 1 h, 100 µM [10]	MIC (Escherichia coli [11])	MIC (Staphylococcus aureus [12])	MIC (Klebsiella pneumoniae [13])	MIC (Pseudomonas aeruginosa [15])	IC50 (HT-29)	further results
CC[C@H](C)[C@H](NC(=O)[C@H](CCCCN)NC(=O)[C@H](C)NC(=O)[C@H](C)NC(=O)[C@H](CC(C)C)NC(=O)[C@H](CCCNC(=N)N)NC(=O)[C@H](CC(C)C)NC(=O)[C@H](C)NC(=O)[C@H](CC(C)C)NC(=O)[C@H](CCCCN)NC(=O)[C@H](CC(C)C)NC(=O)[C@H](CCCCN)NC(=O)[C@H](CCCCN)NC(=O)[C@H](CCSC)NC(=O)[C@@H]1CCCN1)C(=O)N[C@@H](C)C(=O)N1CCC[C@H]1C(=O)N[C@H](C(=O)N[C@@H](Cc1c[nH]c2ccccc12)C(=O)O)C(C)C (H-PMKKLKLALRLAAKIAPVW-OH)	100	–	–	–	–	–	–	–	–	–	–	–	–	–	–	–	–	–	–	–	–
CC[C@H](C)[C@H](NC(=O)[C@H](CCCCN)NC(=O)[C@H](CCCCN)NC(=O)[C@@H](NC(=O)[C@H](CCCCN)NC(=O)[C@H](C)NC(=O)[C@H](C)NC(=O)[C@H](CC(C)C)NC(=O)[C@H](CCCNC(=N)N)NC(=O)[C@H](CCCCN)NC(=O)[C@H](CC(C)C)NC(=O)[C@@H](NC(=O)[C@@H](N)CCCCN)[C@@H](C)CC)[C@@H](C)CC)C(=O)N[C@@H](CC(C)C)C(=O)O (H-KILKRLAAKIKKIL-OH)	100	> 100 µM	Tde	> 32 µM	> 32 µM	Active	8 µM (≈ 13.1 µg/mL)	4 µM (≈ 6.54 µg/mL)	4 µM (≈ 6.54 µg/mL)	4 µM (≈ 6.54 µg/mL)	> 32 µM	> 100 µM	> 100 µM	8 µM (≈ 13.1 µg/mL)	3%	2 µM (≈ 3.27 µg/mL)	> 32 µM	> 32 µM	4 µM (≈ 6.54 µg/mL)	> 100 µM	fold change (FC) (Pseudomonas aeruginosa [14]): 1000; MIC (Staphylococcus aureus [16]): 4 µM (≈ 6.54 µg/mL); IC50 (3T3-L1): > 100 µM
CC[C@H](C)[C@H](N)C(=O)N[C@@H](CC(N)=O)C(=O)N[C@@H](CC(C)C)C(=O)N[C@@H](CCCCN)C(=O)N[C@@H](C)C(=O)N[C@@H](CC(C)C)C(=O)N[C@@H](C)C(=O)N[C@@H](C)C(=O)N[C@@H](CC(C)C)C(=O)N[C@@H](C)C(=O)N[C@@H](CCCCN)C(=O)N[C@@H](CCCCN)C(=O)N[C@H](C(=O)N[C@@H](CC(C)C)C(=O)O)[C@@H](C)CC	100	25 µM	Tde	> 32 µM	> 32 µM	inactive	> 32 µM	8 µM (≈ 11.8 µg/mL)	8 µM (≈ 11.8 µg/mL)	32 µM (≈ 47.4 µg/mL)	> 32 µM	50 µM	12.5 µM	> 32 µM	45%	2 µM (≈ 2.96 µg/mL)	> 32 µM	> 32 µM	–	25 µM	Activity (Pseudomonas aeruginosa [14]): Active; MIC (Staphylococcus aureus [16]): 8 µM (≈ 11.8 µg/mL); IC50 (3T3-L1): 12.5 µM
CC[C@H](C)[C@H](N)C(=O)N[C@@H](CCCCN)C(=O)N[C@@H](CC(C)C)C(=O)N[C@@H](CC(C)C)C(=O)N[C@@H](C)C(=O)N[C@@H](CCCNC(=N)N)C(=O)N[C@H](C(=O)N[C@@H](C)C(=O)N[C@@H](CC(C)C)C(=O)N[C@@H](CCCCN)C(=O)N[C@H](C(=O)N[C@@H](CCCCN)C(=O)N[C@H](C(=O)N[C@@H](CC(C)C)C(=O)O)[C@@H](C)CC)[C@@H](C)CC)[C@@H](C)CC (H-IKLLARIALKIKIL-OH)	–	–	–	–	–	–	–	–	–	–	–	–	–	–	–	–	–	–	30 µM (≈ 48.2 µg/mL)	–	–
CC[C@H](C)[C@H](N)C(=O)N[C@@H](CC(N)=O)C(=O)N[C@@H](CCCCN)C(=O)N[C@H](C(=O)N[C@@H](C)C(=O)N[C@@H](CC(C)C)C(=O)N[C@@H](CCCNC(=N)N)C(=O)N[C@H](C(=O)N[C@@H](CC(C)C)C(=O)N[C@@H](C)C(=O)N[C@@H](CCCCN)C(=O)N[C@H](C(=O)N[C@H](C(=O)N[C@@H](CC(C)C)C(=O)O)[C@@H](C)CC)[C@@H](C)CC)[C@@H](C)CC)[C@@H](C)CC (H-INKIALRILAKIIL-OH)	–	–	–	–	–	–	–	–	–	–	–	–	–	–	–	–	–	–	30 µM (≈ 47.8 µg/mL)	–	–
CC[C@H](C)[C@H](N)C(=O)N[C@@H](CC(N)=O)C(=O)N[C@@H](CC(C)C)C(=O)N[C@@H](CCCCN)C(=O)N[C@@H](CCCCN)C(=O)N[C@@H](CC(C)C)C(=O)N[C@@H](C)C(=O)N[C@@H](C)C(=O)N[C@@H](CCCNC(=N)N)C(=O)N[C@H](C(=O)N[C@@H](CCCCN)C(=O)N[C@@H](CCCCN)C(=O)N[C@@H](CCCCN)C(=O)N[C@H](C(=O)O)[C@@H](C)CC)[C@@H](C)CC (H-INLKKLAARIKKKI-OH)	100	> 100 µM	Tde	> 32 µM	> 32 µM	Active	> 32 µM	4 µM (≈ 6.55 µg/mL)	4 µM (≈ 6.55 µg/mL)	4 µM (≈ 6.55 µg/mL)	8 µM (≈ 13.1 µg/mL)	> 100 µM	> 100 µM	8 µM (≈ 13.1 µg/mL)	8%	2 µM (≈ 3.27 µg/mL)	8 µM (≈ 13.1 µg/mL)	> 32 µM	4 µM (≈ 6.55 µg/mL)	> 100 µM	Activity (Pseudomonas aeruginosa [14]): Active; MIC (Staphylococcus aureus [16]): 4 µM (≈ 6.55 µg/mL); IC50 (3T3-L1): > 100 µM
